From ChEMBL document CHEMBL1134384, “Development of new carboxylic acid-based MMP inhibitors derived from functionalized propargylglycines” (J Med Chem, 2001) come the findings set out here.

Each structure is given as a SMILES string. Values after ≈ are worked out from the molar mass of the structure shown.

The target in series [1] is 72 kDa type IV collagenase (Homo sapiens, UniProt P08253). Briefly: Inhibitory activity against matrix metalloprotease-2 (MMP-2) in quenched fluorescence assay at […]. The method in brief: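 Full-length human recombinant proMMP-2 from CHO cells was activated with 1 mM APMA for 45 min and used at 1 nM final. Cleavage of 4 μM Mca-Pro-Leu-Gly-Leu-Dpa-Ala-Arg-NH₂ was followed at 25 °C in Tris pH 7.5/NaCl/CaCl₂/Brij-35 buffer, with fluorescence read kinetically for 30 min. IC50 came from 8 inhibitor concentrations.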

The next series addresses T1, Interstitial collagenase (Homo sapiens, UniProt P03956).
T1 sequence (P03956 whole entry): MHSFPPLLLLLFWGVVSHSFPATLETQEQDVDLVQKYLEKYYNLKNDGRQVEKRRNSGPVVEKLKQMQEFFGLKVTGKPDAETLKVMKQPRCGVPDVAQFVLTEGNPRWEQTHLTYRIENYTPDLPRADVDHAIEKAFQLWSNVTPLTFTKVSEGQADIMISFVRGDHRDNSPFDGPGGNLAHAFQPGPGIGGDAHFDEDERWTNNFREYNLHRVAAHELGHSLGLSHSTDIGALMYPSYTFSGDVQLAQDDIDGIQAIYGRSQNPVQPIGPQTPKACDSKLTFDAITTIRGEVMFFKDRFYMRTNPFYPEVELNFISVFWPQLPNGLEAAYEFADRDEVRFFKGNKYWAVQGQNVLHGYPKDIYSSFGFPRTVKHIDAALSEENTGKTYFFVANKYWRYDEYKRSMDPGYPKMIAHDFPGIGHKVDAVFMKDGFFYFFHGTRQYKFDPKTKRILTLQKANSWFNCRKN
Briefly: Inhibitory activity against human matrix metalloprotease-1 in quenched fluorescence assay at […]. An outline of the steps: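 Quenched fluorescence assay using truncated human recombinant enzymes expressed in E. coli, at final concentrations of 8 nM for MMP-1 and 16 nM for MMP-3. Substrate was Mca-Pro-Leu-Gly-Leu-Dpa-Ala-Arg-NH₂ at 4 μM, at 25 °C, in 50 mM Tris pH 7.5, 0.2 M NaCl, 5 mM CaCl₂, 0.02% Brij-35. Fluorescence (ex 328/em 393 nm) was read kinetically for 30 min. Eight inhibitor concentrations were tested and IC50 was fitted from Vi/V0.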

Series [2] in a line: Solubility was determined at a pH of […]. It counts as physicochemical. To be noted: pH 7.
Series [3] can be described thus: Bioavailability in rat (fasted) using cassette dosing. It is filed as ADME, organism-based. To be noted: in vivo. An outline of the steps:
(§1)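 Fasted rats (n = 3/4) received cassette doses of 4–5 compounds per experiment at 1–5 mg/kg of each inhibitor. Each study included a control compound previously characterized in a single-compound experiment, to validate the data set and detect problems such as saturation of elimination.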

Series [4] can be described thus: Half life was determined in fasted rats using cassette dosing technique. It counts as ADME, organism-based. To be noted: rat, in vivo. An outline of the steps:
as §1

A further series deals with Stromelysin-1 (Homo sapiens, UniProt P08254). The series can be described thus: Inhibitory activity against human matrix metalloprotease-3 (MMP-3) ([…]).
Series [5] addresses T2, Collagenase 3 (Homo sapiens, UniProt P45452). The series can be described thus: Inhibitory activity against human matrix metalloprotease-13 in quenched fluorescence assay at pH 7.4.
Series [6] deals with T2, Collagenase 3. The series can be described thus: Inhibition of human matrix metalloprotease-13 at pH 7.4.

The IC50 is the concentration that inhibits the measured activity by half. High values mean a need for much substance, low ones inhibition by little substance. For orientation: solubility means the concentration that dissolves in the medium under given conditions. A low value points to little dissolved substance. A word on the bioavailability: it is the share of a dose that reaches the circulation, judged against a reference dose that is usually intravenous. Higher therefore signals much systemic uptake. In general, half-life refers to the time in which the quantity being followed falls by half.

Chain of Stromelysin-1 (P08254 whole entry): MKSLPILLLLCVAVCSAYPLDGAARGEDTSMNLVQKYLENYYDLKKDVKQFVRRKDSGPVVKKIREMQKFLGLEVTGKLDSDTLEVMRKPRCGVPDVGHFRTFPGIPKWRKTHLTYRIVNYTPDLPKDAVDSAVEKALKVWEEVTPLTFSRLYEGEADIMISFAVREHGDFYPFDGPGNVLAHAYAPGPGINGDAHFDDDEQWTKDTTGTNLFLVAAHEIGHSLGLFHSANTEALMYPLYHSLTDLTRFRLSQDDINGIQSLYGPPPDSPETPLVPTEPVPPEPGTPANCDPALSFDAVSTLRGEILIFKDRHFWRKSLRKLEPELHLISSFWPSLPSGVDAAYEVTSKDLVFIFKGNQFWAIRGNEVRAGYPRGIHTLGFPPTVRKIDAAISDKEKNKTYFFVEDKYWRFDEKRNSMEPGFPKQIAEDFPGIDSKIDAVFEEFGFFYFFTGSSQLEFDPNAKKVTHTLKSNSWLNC
Chain of 72 kDa type IV collagenase (P08253 whole entry): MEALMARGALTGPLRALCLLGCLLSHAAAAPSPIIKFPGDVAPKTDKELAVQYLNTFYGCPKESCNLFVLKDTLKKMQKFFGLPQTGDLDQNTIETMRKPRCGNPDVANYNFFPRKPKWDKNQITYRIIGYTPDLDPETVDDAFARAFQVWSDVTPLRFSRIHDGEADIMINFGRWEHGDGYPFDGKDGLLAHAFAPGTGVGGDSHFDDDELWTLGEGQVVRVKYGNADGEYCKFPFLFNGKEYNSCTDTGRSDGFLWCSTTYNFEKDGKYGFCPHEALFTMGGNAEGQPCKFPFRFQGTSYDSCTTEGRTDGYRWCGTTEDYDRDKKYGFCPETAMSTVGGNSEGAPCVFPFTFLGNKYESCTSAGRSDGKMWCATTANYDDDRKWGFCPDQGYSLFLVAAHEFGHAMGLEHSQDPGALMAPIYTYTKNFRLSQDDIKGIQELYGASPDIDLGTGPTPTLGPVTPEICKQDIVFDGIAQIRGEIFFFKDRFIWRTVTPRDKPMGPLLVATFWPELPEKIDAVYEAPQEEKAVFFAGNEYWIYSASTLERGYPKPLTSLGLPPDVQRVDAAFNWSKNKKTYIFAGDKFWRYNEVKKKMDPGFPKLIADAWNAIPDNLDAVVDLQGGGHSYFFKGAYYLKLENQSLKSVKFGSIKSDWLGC

Take `COc1ccc(C#Cc2ccc(S(=O)(=O)NC(CC#Cc3ccccc3)C(=O)O)cc2)cc1` (stereo not drawn): the concentration for half-maximal inhibition (IC50) in series [1] is 9 nM; against Interstitial collagenase it was greater than 10000 nM; against Stromelysin-1, 4360 nM; at Collagenase 3 [5] it was 35 nM. Moreover, the solubility in series [2] turned out to be 20 µg/mL (≈ 43.5 µM). In series [3], this compound had a bioavailability of 26%. This compound had a half-life in series [4] of 0.7 h.

In the case of `O=C(Nc1ccc(S(=O)(=O)NC(CC#CCN2CCOCC2)C(=O)O)cc1)c1ccc(Br)cc1` (stereo not drawn), the half-inhibitory concentration (IC50) in series [1] is 12 nM; against Interstitial collagenase it was greater than 10000 nM; at Stromelysin-1 it was 17400 nM; against Collagenase 3 [5], 344 nM. This compound had a solubility in series [2] of 4400 µg/mL (≈ 7990 µM).

In the case of `COc1ccc(C#Cc2ccc(S(=O)(=O)NC(CC#CCN3CCOCC3)C(=O)O)cc2)cc1` (stereo not drawn), the concentration for half-maximal inhibition (IC50) in series [1] turned out to be 28 nM; on Stromelysin-1, 6600 nM. The same compound returned a solubility in series [2] of 151000 µg/mL (≈ 313000 µM). The same compound came in with a bioavailability in series [3] of 12%. For the same compound, in series [4], the half-life was 3.6 h.

In the case of `COc1ccc(-c2ccc(S(=O)(=O)NC(CC#Cc3ccccc3)C(=O)O)cc2)cc1` (stereo not drawn), the 50% inhibitory concentration (IC50) in series [1] came out at 12 nM; on Interstitial collagenase, 2000 nM; at Stromelysin-1, 2280 nM; on Collagenase 3 [5], 21 nM. The concentration in solution in series [2] (solubility) was 20 µg/mL (≈ 45.9 µM). The same compound yielded a bioavailability in series [3] of 49%. This compound also showed a half-life in series [4] of 1.7 h.

As for `COc1ccc(C#Cc2ccc(S(=O)(=O)NC(CC#Cc3ccccc3)C(=O)O)s2)cc1` (stereo not drawn), the half-maximal inhibitory concentration (IC50) in series [1] was found to be 46 nM; against Stromelysin-1, 10100 nM; at Collagenase 3 [6], 145 nM.

With `COc1ccc(-c2ccc(S(=O)(=O)NC(CC#Cc3cccc(N4CCOCC4)c3)C(=O)O)cc2)cc1` (stereo not drawn), the IC50 in series [1] worked out at 16 nM; against Interstitial collagenase, 3660 nM; on Stromelysin-1 it was 3520 nM; against Collagenase 3 [5], 24 nM. For the same compound, the solubility in series [2] stood at 580 µg/mL (≈ 1110 µM). In addition, the bioavailability in series [3] worked out at 7%. Besides, the half-life in series [4] was 0.1 h.

As for `CO[C@H](C#Cc1ccccc1)C(NS(=O)(=O)c1ccc(-c2ccc(SC)cc2)cc1)C(=O)O` (stereo partly drawn), the IC50 was 8 nM in series [1], 3400 nM against Interstitial collagenase, 5100 nM against Stromelysin-1 and 33 nM at Collagenase 3 [5]. Moreover, the solubility in series [2] was found to be 120 µg/mL (≈ 249 µM).

Regarding `COCC#CCC(NS(=O)(=O)c1ccc(-c2ccc(Br)cc2)cc1)C(=O)O` (stereo not drawn), the half-inhibitory concentration (IC50) in series [1] was determined as 17 nM; at Interstitial collagenase, 24800 nM; on Stromelysin-1, 3330 nM; at Collagenase 3 [5], 147 nM. Moreover, the concentration in solution in series [2] (solubility) was 12000 µg/mL (≈ 26500 µM).

On to `O=C(O)C(CC#Cc1ccccc1)NS(=O)(=O)c1ccc(-c2ccc3c(c2)OCO3)cc1` (stereo not drawn), for which the half-maximal inhibitory concentration (IC50) in series [1] was 29 nM; against Interstitial collagenase, 10300 nM; against Stromelysin-1 it was 5440 nM; at Collagenase 3 [5], 104 nM. In addition, the solubility in series [2] is 80 µg/mL (≈ 178 µM).

Take `COCC#CCC(NS(=O)(=O)c1ccc(-c2ccc(OC)cc2)cc1)C(=O)O` (stereo not drawn): the IC50 worked out at 20 nM in series [1], 6150 nM against Interstitial collagenase and 76 nM on Collagenase 3 [5]. The compound also returned a solubility in series [2] of 5800 µg/mL (≈ 14400 µM).

Take `COc1ccc(C(=O)Nc2ccc(S(=O)(=O)NC(CC#CCOc3ccccc3)C(=O)O)cc2)cc1` (stereo not drawn): the IC50 in series [1] is 9 nM; at Interstitial collagenase, greater than 10000 nM; against Stromelysin-1, 3920 nM; against Collagenase 3 [5], 226 nM. The compound also returned a solubility in series [2] of 410 µg/mL (≈ 806 µM).
